Screening data (PubChem)
H69AR inhibit – proliferation blockers of H69AR lung cancer cells, primary screen, cell-based, human, 86K library | H69AR lung tumor viability, ATP luminescence, 72 h; hits give low values | viability, % at 10 µM | actives 6% (n = 85,000);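 active means viability at or below 40%; inactive means viability above 40%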;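 further: multidrug resistant small cell line overexpressing MRP-1 efflux transporter; 100% = mean luminescence of untreated control wells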
bCat KO growth – primary screen for growth suppressors in beta-catenin knockout HCT116 cells (colon tumor, human) | HCT116 beta-catenin knockout viability, CellTiter-Glo, 60 h; hits give low values | viability, % at 10 µM | actives 1.5% (n = 140,000) | AID 818, 2007;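 active means viability at or under a set limit, the compound median less 4 SD, cut at about 6% in these data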;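 further: 0% = Hyamine 1622 control at 20 µM and 100% = untreated cell control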
HCT116 PTEN-null – growth suppression of PTEN-null HCT116, primary screen, cell-based, CellTiter-Glo. HCT116 PTEN-null viability, 60 h; hits give low values. viability, % at 10 µM. actives 1.2% (n = 140,000);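 active means viability at or below a set limit, 4 SD under the median of all tested compounds, cut at about 3.7% in these data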;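 further: PTEN knockout HCT116 line with beta catenin targeted HCT116 as companion control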
Lung fibro prol – antiproliferative effect on LL 47 fibroblasts – human, LL 47 cells, CellTiter-Glo luminescence, primary screen; LL 47 human lung fibroblast viability, ATP luminescence; hits give low values; viability, % at 10 µM; actives 1.1% (n = 85,000); AID 719, 2007;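 active means viability at or below 50% in the single dose screen; inactive means viability above 50%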;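 further: compound exposure lasted 72 h before the ATP readout; 100% = median luminescence of untreated cell-only wells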
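material = human LL 47 lung fibroblast cells | dosing = compounds added from tenfold dosing solution, 0.1% DMSO final | timing = overnight cell rest, 72 h compound treatment at 37 °C | measured by = CellTiter-Glo luminescence measuring cellular ATP | evaluation = % viability versus median cells-only luminescence | control set = cell-only wells, no compound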
HUVEC prolif 384 – inhibitors of HUVEC proliferation, primary screen, cell-based, 384-well; AID 648, 2007; viability, % at 10 µM (by protocol); CellTiter-Glo luminescence, 72 h; hits give low values; actives 1.1% (n = 86,000);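 active means viability at or below 30%; inactive means viability above 30%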;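 further: 100% = median luminescence of DMSO-only cell control wells on each plate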
Active calls of the source: *; x = no result shown. The sample as a whole holds a higher share of hits than the screen did.

SMILES	H69AR inhibit	bCat KO growth	HCT116 PTEN-null	Lung fibro prol	HUVEC prolif 384
Cc1nn(-c2ccccc2)c2c1C(=O)N(c1ccccc1)C(=O)C(C)(C)C2	79	91	91	94	92
COc1ccc(N(CC(=O)Nc2nc3ccc(C)cc3s2)S(=O)(=O)c2c(C)nn(C)c2C)cc1	15*	26	32	86	73
CC(C)c1cc(NCC2CCCO2)n2c(nc3ccccc32)c1C#N (centres undefined)	9.7*	83	79	95	80
Cc1ccc(NC(=O)c2cc(-n3cnnc3)ccc2Cl)cc1	97	87	85	100	95
O=c1c2ccccc2nc(SCc2nnc(-c3ccccc3)o2)n1-c1ccccc1	86	x	x	92	91
CN1CCc2c(sc3c2C(=O)NC(c2cn(Cc4ccccc4)c4ccccc24)N3)C1 (centres undefined)	3.4*	76	70	53	68
Cc1cccc2cc3c(N)c(C(=O)N4CCOCC4)sc3nc12	18*	13	16	64	62
Cc1ccc(Nc2cc(C)nc(NCc3ccccc3)n2)cc1	x	1.0*	1.0*	x	x
N#CC(C#N)=C1C=CC=CN1/C(=C\c1ccco1)C(=O)c1ccc(Cl)cc1	x	2.4*	2.2*	x	x
O=C(Nc1ccc(Cl)cc1)Nc1nnc(-c2ccncc2)s1	x	4.3*	2.1*	x	x
Oc1ccc(Nc2nc(N3CCCC3)c3ccccc3n2)cc1	0.7*	2.0*	1.8*	2.5*	47
Cc1nn(-c2ccccc2)c(C)c1C(=O)OCC(=O)N1c2ccccc2NC(=O)C1(C)C	17*	64	57	94	76
COC(=O)c1c(NC(=O)CN2CCN(Cc3ccc4c(c3)OCO4)CC2)sc(C)c1C	1.9*	97	97	84	62
N#CC1=C(N)N2C(=C(C#N)C1c1ccc(Br)cc1)Nc1ccccc12 (centres undefined)	x	1.9*	2.2*	x	x
CC1CN(C(=O)c2ccc(N3CCCCC3)c([N+](=O)[O-])c2)CC(C)O1 (centres undefined)	x	103	99	x	x
Cc1cccc(NC(=O)CSc2ncnc3c2oc2ccccc23)c1	30*	89	96	89	76
Cn1c(/C(C#N)=C(\O)COc2ccc3ccccc3c2)nc2ccccc21	12*	55	46	84	58
COc1ccc(-c2cc(-c3ccc(OC)c(OC)c3)n[nH]2)c(O)c1	54	26	32	86	96
Cc1nnc(Sc2c(N)n(C)c(=O)n(C)c2=O)s1	100	100	98	98	95
CCOC(=O)C1=C(C)NC(C)=C(C(=O)OC)C1c1cccc([N+](=O)[O-])c1 (centres undefined)	92	87	87	95	78
Cc1ccccc1/C=C1\CCCc2ccccc2C1=O	84	65	77	86	92
CCn1c2ccccc2c2cc(NC(=O)CC(C)=O)ccc21	x	93	87	x	x
CC1CCC(NC(=O)CC(C)(C)Cc2nc3ccccc3c(=O)[nH]2)CC1 (centres undefined)	25*	78	82	97	71
CCOC(=O)/C(=C\c1cn(C)c2ccccc12)[N+](=O)[O-]	x	100	95	x	x
Cc1ccc(-c2cc(-c3ccc(F)cc3)c(C#N)c(N)n2)o1	x	94	87	x	x
SMILES	H69AR inhibit	bCat KO growth	HCT116 PTEN-null	Lung fibro prol	HUVEC prolif 384
CCOC(=O)C1=C(c2ccccc2)O/C(=C(/C#N)C(F)(F)F)S1	1.7*	8	7	2.5*	10*
O=C(CSc1oc(-c2ccc(F)cc2)nc1S(=O)(=O)c1ccc(F)cc1)NCC1CCCO1 (centres undefined)	49	21	9	14*	61
CCn1c(=O)cc(C(=O)OC)sc1=Nc1ccc(F)c(F)c1	0.7*	2.2*	2.0*	16*	56
Cc1ccc(-c2cc(-c3ccccc3Cl)[nH]n2)c(O)c1	1.9*	26	44	66	36
O=C(c1cc2n(n1)C(C(F)(F)F)CC(c1ccco1)N2)N1CCN(c2ccccn2)CC1 (centres undefined)	96	98	101	106	98
CCNc1ccc(Br)cc(C(=O)/C=C/c2ccccc2Cl)c1=O	2.0*	x	x	40*	7.6*
Cn1nc(C(F)(F)F)c(C(=O)Nc2cccc(Cl)c2)c1Cl	x	83	87	x	x
CS(=O)(=O)N1CCN(c2ccc(NC(=O)c3ccc(-c4ccc(Cl)cc4)o3)cc2)CC1	29*	85	89	72	38
